Test results as given in ChEMBL document CHEMBL2151023, “2-Alkynoic fatty acids inhibit topoisomerase IB from Leishmania donovani” (Bioorg Med Chem Lett, 2012).
Activity calls are given as the source filed them. No cut-off for these calls is given here.

What was measured:
L6 = assay: Cytotoxicity against rat L6 cells; assay type: cell-based
Leishmania donovani = assay: Antiprotozoal activity against Leishmania donovani axenic amastigotes; assay type: functional, organism-based
Trypanosoma cruzi = assay: Antiprotozoal activity against intracellular Trypanosoma cruzi amastigotes in rat L6 cells; assay type: functional, organism-based
[1] = molecular target: T1, DNA topoisomerase type IB small subunit (Leishmania major) (UniProt Q95Z89); assay: Inhibition of Leishmania donovani topoisomerase 1B-mediated relaxation of supercoiled pSK DNA at 100 uM preincubated for 15 mins by ethidium bromide staining based agarose gel electrophoresis
T1 sequence (whole entry): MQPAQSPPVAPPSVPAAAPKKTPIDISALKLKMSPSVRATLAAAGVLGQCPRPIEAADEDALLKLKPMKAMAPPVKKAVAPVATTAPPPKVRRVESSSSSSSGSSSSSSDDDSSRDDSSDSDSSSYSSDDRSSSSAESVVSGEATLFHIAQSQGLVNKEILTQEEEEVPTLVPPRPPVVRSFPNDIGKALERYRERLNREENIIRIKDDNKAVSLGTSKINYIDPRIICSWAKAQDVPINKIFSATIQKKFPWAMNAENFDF
How it was run: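 LdTopIB pre-incubated 15 min at 4 °C with 100 µM compound, or with DMSO as control. […] Samples stopped with SDS, digested with proteinase K, phenol-chloroform extracted and resolved on ethidium bromide agarose gel.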

[2] = Inhibition of human topoisomerase 1B-mediated relaxation of supercoiled pSK DNA after 30 mins by ethidium bromide staining based agarose gel electrophoresis
How it was run: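 Plasmid DNA relaxation assay with the enzyme over 30 min at 37 °C, acid at 3.125–100 μM. Reactions stopped with 1% SDS plus proteinase K. Products resolved on agarose and stained with ethidium bromide, scoring supercoiled, nicked and relaxed topoisomer bands.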

[3] = Cytotoxicity against BALB/C mouse macrophages; assay type: cell-based; settings: Macrophage
[4] = molecular target: T1, DNA topoisomerase type IB small subunit (Leishmania major); assay: Inhibition of Leishmania donovani topoisomerase 1B-mediated relaxation of supercoiled pSK DNA at 100 uM after 4 mins by ethidium bromide staining based agarose gel electrophoresis
How it was run: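 Stopped with 1% SDS, then digested 1 h at 37°C with 1 mg/ml proteinase K. Extracted with phenol-chloroform and run on 1% agarose containing 40 µg/ml ethidium bromide.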

[5] = test system: Trypanosoma brucei rhodesiense; assay: Antiprotozoal activity against Trypanosoma brucei rhodesiense bloodstream forms; assay type: functional, organism-based
Leishmania infantum = assay: Induction of apoptosis in Leishmania infantum promastigotes at 400 uM after 24 hrs by AnnexinV-FITC/propidium iodide based FACS flow cytometry; assay type: functional
How it was run: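 L. infantum promastigotes exposed to 400 μM for 24 h, harvested, washed twice in PBS, resuspended at 1×10^6 cells/ml, stained with annexin V-FITC plus propidium iodide for 15 min at room temperature in the dark. Flow cytometry on at least 10,000 gated cells, read as percent of cells per quadrant. Untreated and H2O2-treated cells serve as controls. Representative of three independent trials.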

Work on `COc1cc([C@@H]2c3cc4c(cc3[C@H](O)[C@H]3COC(=O)[C@H]23)OCO4)cc(OC)c1OC` [PODOFILOX] yielded an IC50 (L6) of 0.02 µM.

Work on `CCCCCCCCCCCCCCCCOP(=O)([O-])OCC[N+](C)(C)C` [MILTEFOSINE] yielded an IC50 (Leishmania donovani) of 0.49 µM.

`O=C(Cn1ccnc1[N+](=O)[O-])NCc1ccccc1` [BENZNIDAZOLE] showed an IC50 (Trypanosoma cruzi) of 1.47 µM.

With `CCCCCCCCCCCCCCCC(=O)O` [PALMITIC ACID] the IC50 (L6) was 209 µM.

With `CC[C@@]1(O)C(=O)OCc2c1cc1n(c2=O)Cc2cc3ccccc3nc2-1` [CAMPTOTHECIN] the inhibition [1] was “Active”, the EC50 [2] was 2 µM and the IC50 [3] was 0.62 µM. For the same compound, the inhibition [4] was “inactive”.

`CCCCCCCCCCCCCCCC#CC(=O)O` gave an IC50 [5] of 64.5 µM, an IC50 (Leishmania donovani) of 11 µM and an Activity (Leishmania infantum) of 1.98%. It also gave an EC50 [2] of 51.9 µM, an IC50 (L6) of 20 µM and an IC50 [3] greater than 100 µM. The IC50 (Trypanosoma cruzi) was 48.1 µM.

`CCCCCCCCCCCC#CC(=O)O` showed an IC50 [5] of 255 µM, an IC50 (Leishmania donovani) of 24.7 µM and an Activity (Leishmania infantum) of 1.75%. The EC50 [2] was greater than 100 µM, the IC50 (L6) was 40.9 µM and the IC50 [3] was greater than 100 µM. For the same compound, the IC50 (Trypanosoma cruzi) was 62.4 µM.
